Measured values: ChEMBL document CHEMBL3112482, “Nonclassical antifolates, part 5. Benzodiazepine analogs as a new class of DHFR inhibitors: synthesis, antitumor testing and molecular modeling study” (Eur J Med Chem, 2014)

Tests used:
[1] = system: MDA-MB-435; assay: Growth inhibition of human MDA-MB-435 cells at 10 uM after 48 hrs; type: functional; conditions: MDA-MB-435, 48 h, read-out: GI
Outline: (§1)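 Single-dose primary screen in the NCI 60 human tumour cell line panel, run at the NCI facility. The panel covers nine subpanels: leukaemia, non-small cell lung, colon, CNS, melanoma, ovarian, renal, prostate and breast. Read-out was percent growth of treated cells, shown as a mean graph and reported as percent growth inhibition.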

[2] = system: M14; assay: Growth inhibition of human M14 cells at 10 uM after 48 hrs; type: functional; conditions: M14, 48 h, read-out: GI; outline: as §1
[3] = system: SNB-75; assay: Growth inhibition of human SNB75 cells at 10 uM after 48 hrs; type: functional; conditions: SNB-75, 48 h, read-out: GI
Outline: (§2)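 NCI 60-cell-line disease-oriented human tumor panel, single-dose primary screen at 10 µM. Data given as mean-graph percent growth of treated cells, reported as percent growth inhibition (GI %).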

[4] = system: SNB-19; assay: Growth inhibition of human SNB19 cells at 10 uM after 48 hrs; type: functional; conditions: SNB-19, 48 h, read-out: GI; outline: as §2
[5] = Growth inhibition of human SF539 cells at 10 uM after 48 hrs; type: functional; conditions: SF-539, 48 h, read-out: GI; outline: as §2
[6] = system: SF-268; assay: Growth inhibition of human SF268 cells at 10 uM after 48 hrs; type: functional; conditions: SF-268, 48 h, read-out: GI; outline: as §2
[7] = system: SW-620; assay: Growth inhibition of human SW620 cells at 10 uM after 48 hrs; type: functional; conditions: SW-620, 48 h, read-out: GI; outline: as §2
[8] = system: COLO 205; assay: Growth inhibition of human COLO205 cells at 10 uM after 48 hrs; type: functional; conditions: COLO 205, 48 h, read-out: GI; outline: as §1
[9] = system: NCI-H522; assay: Growth inhibition of human NCI-H522 cells at 10 uM after 48 hrs; type: functional; conditions: NCI-H522, 48 h, read-out: GI; outline: as §1
[10] = system: NCI-H322M; assay: Growth inhibition of human NCI-H322M cells at 10 uM after 48 hrs; type: functional; conditions: read-out: GI; outline: as §1
[11] = system: NCI-H23; assay: Growth inhibition of human NCI-H23 cells at 10 uM after 48 hrs; type: functional; conditions: NCI-H23, 48 h, read-out: GI; outline: as §1
[12] = Growth inhibition of human EKVX cells at 10 uM after 48 hrs; type: functional; conditions: read-out: GI; outline: as §1
[13] = system: SR; assay: Growth inhibition of human SR cells at 10 uM after 48 hrs; type: functional; conditions: read-out: GI; outline: as §2
[14] = system: K562; assay: Growth inhibition of human K562 cells at 10 uM after 48 hrs; type: functional; conditions: K562, 48 h, read-out: GI; outline: as §1
[15] = system: MOLT-4; assay: Growth inhibition of human MOLT4 cells at 10 uM after 48 hrs; type: functional; conditions: MOLT-4, 48 h, read-out: GI; outline: as §1
[16] = system: CCRF-CEM; assay: Growth inhibition of human CCRF-CEM cells at 10 uM after 48 hrs; type: functional; conditions: read-out: GI; outline: as §1
[17] = target: T1, Dihydrofolate reductase (Bos taurus, UniProt P00376); assay: Inhibition of bovine liver DHFR measured for every 1 min of 10 mins
T1 sequence (P00376 whole entry): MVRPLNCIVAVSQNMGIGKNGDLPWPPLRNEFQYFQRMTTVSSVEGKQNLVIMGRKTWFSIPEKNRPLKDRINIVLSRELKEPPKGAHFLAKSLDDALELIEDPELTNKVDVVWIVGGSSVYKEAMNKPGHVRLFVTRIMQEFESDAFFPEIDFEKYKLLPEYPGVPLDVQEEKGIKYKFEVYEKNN

[18] = Cytotoxicity against human breast cancer cells at 10 uM after 48 hrs; type: functional; conditions: Cancer cell lines; outline: as §1
[19] = Cytotoxicity against human prostate cancer cells at 10 uM after 48 hrs; type: functional; conditions: Cancer cell lines
[20] = Cytotoxicity against human renal cancer cells at 10 uM after 48 hrs; type: functional; conditions: Cancer cell lines
[21] = Cytotoxicity against human CNS cancer cells at 10 uM after 48 hrs; type: functional; conditions: Cancer cell lines
[22] = Cytotoxicity against human colon cancer cells at 10 uM after 48 hrs; type: functional; conditions: Cancer cell lines; outline: as §1
[23] = system: T47D; assay: Growth inhibition of human T47D cells at 10 uM after 48 hrs; type: functional; conditions: read-out: GI; outline: as §2
[24] = Growth inhibition of human Hs 578T cells at 10 uM after 48 hrs; type: functional; conditions: read-out: GI; outline: as §1
[25] = system: MCF7; assay: Growth inhibition of human MCF7 cells at 10 uM after 48 hrs; type: functional; conditions: MCF7, 48 h, read-out: GI; outline: as §1
[26] = system: MDA-MB-231; assay: Growth inhibition of human MDA-MB-231 cells at 10 uM after 48 hrs; type: functional; conditions: MDA-MB-231, 48 h, read-out: GI; outline: as §1
[27] = system: DU-145; assay: Growth inhibition of human DU145 cells at 10 uM after 48 hrs; type: functional; conditions: DU-145, 48 h, read-out: GI; outline: as §1
[28] = system: PC-3; assay: Growth inhibition of human PC3 cells at 10 uM after 48 hrs; type: functional; conditions: PC-3, 48 h, read-out: GI; outline: as §1
[29] = system: TK-10; assay: Growth inhibition of human TK10 cells at 10 uM after 48 hrs; type: functional; conditions: TK-10, 48 h, read-out: GI; outline: as §2
[30] = Growth inhibition of human UO31 cells at 10 uM after 48 hrs; type: functional; conditions: UO-31, 48 h, read-out: GI; outline: as §2
[31] = system: CAKI-1; assay: Growth inhibition of human CAKI-1 cells at 10 uM after 48 hrs; type: functional; conditions: CAKI-1, 48 h, read-out: GI; outline: as §1
[32] = Growth inhibition of human RXF393 cells at 10 uM after 48 hrs; type: functional; conditions: RXF 393, 48 h, read-out: GI; outline: as §1
[33] = system: A498; assay: Growth inhibition of human A498 cells at 10 uM after 48 hrs; type: functional; conditions: A498, 48 h, read-out: GI; outline: as §1
[34] = system: SK-OV-3; assay: Growth inhibition of human SKOV3 cells at 10 uM after 48 hrs; type: functional; conditions: SK-OV-3, 48 h, read-out: GI; outline: as §2
[35] = Growth inhibition of human NCI-ADR-RES cells at 10 uM after 48 hrs; type: functional; conditions: read-out: GI; outline: as §1
[36] = system: OVCAR-8; assay: Growth inhibition of human OVCAR8 cells at 10 uM after 48 hrs; type: functional; conditions: OVCAR-8, 48 h, read-out: GI; outline: as §1
[37] = Growth inhibition of human OVCAR5 cells at 10 uM after 48 hrs; type: functional; conditions: OVCAR-5, 48 h, read-out: GI; outline: as §1
[38] = Growth inhibition of human OVCAR4 cells at 10 uM after 48 hrs; type: functional; conditions: OVCAR-4, 48 h, read-out: GI; outline: as §1
[39] = Growth inhibition of human UACC257 cells at 10 uM after 48 hrs; type: functional; conditions: UACC-257, 48 h, read-out: GI; outline: as §2
[40] = system: SK-MEL-28; assay: Growth inhibition of human SK-MEL-28 cells at 10 uM after 48 hrs; type: functional; conditions: SK-MEL-28, 48 h, read-out: GI; outline: as §2
[41] = system: SK-MEL-2; assay: Growth inhibition of human SK-MEL-2 cells at 10 uM after 48 hrs; type: functional; conditions: SK-MEL-2, 48 h, read-out: GI; outline: as §2
[42] = read-out: LC50 (the source's name)

Clc1ccc(/C=C2\CCCC3=C(c4ccc(Cl)cc4)Nc4ccccc4N=C32)cc1
inhibition of growth at 10 µM [1]: 88.2%
inhibition of growth at 10 µM [2]: 70.9%
inhibition of growth at 10 µM [3]: < 30%
inhibition of growth at 10 µM [4]: < 30%
inhibition of growth at 10 µM [5]: < 30%
inhibition of growth at 10 µM [6]: < 30%
inhibition of growth at 10 µM [7]: 58.6%
inhibition of growth at 10 µM [8]: 31.9%
inhibition of growth at 10 µM [9]: 80.1%
inhibition of growth at 10 µM [10]: < 30%
inhibition of growth at 10 µM [11]: < 30%
inhibition of growth at 10 µM [12]: < 30%
inhibition of growth at 10 µM [13]: 78.5%
inhibition of growth at 10 µM [14]: 52.8%
inhibition of growth at 10 µM [15]: 34.2%
inhibition of growth at 10 µM [16]: < 30%
IC50 [17]: 0.3 µM
GI50 [18]: 4.6 µM
LC50 (concentration killing 50% of cells) [18]: 88.1 µM
TGI [18]: 58.2 µM
GI50 [19]: 5.1 µM
LC50 [19]: > 100 µM
TGI [19]: 61.9 µM
CC50 [20]: 64 µM
GI50 [20]: 3.3 µM
TGI [20]: 29.1 µM
GI50 [21]: 4.9 µM
TGI [21]: 52.4 µM
CC50 [21, 42]: 84.3 µM
GI50 [22]: 2.4 µM
TGI [22]: 6.4 µM
CC50 [22, 42]: 38.8 µM
inhibition of growth at 10 µM [23]: < 30%
inhibition of growth at 10 µM [24]: < 30%
inhibition of growth at 10 µM [25]: 64.2%
inhibition of growth at 10 µM [26]: < 30%
inhibition of growth at 10 µM [27]: < 30%
inhibition of growth at 10 µM [28]: < 30%
inhibition of growth at 10 µM [29]: < 30%
inhibition of growth at 10 µM [30]: < 30%
inhibition of growth at 10 µM [31]: < 30%
inhibition of growth at 10 µM [32]: 34.7%
inhibition of growth at 10 µM [33]: 32.8%
inhibition of growth at 10 µM [34]: < 30%
inhibition of growth at 10 µM [35]: < 30%
inhibition of growth at 10 µM [36]: 34.3%
inhibition of growth at 10 µM [37]: < 30%
inhibition of growth at 10 µM [38]: < 30%
inhibition of growth at 10 µM [39]: < 30%
inhibition of growth at 10 µM [40]: < 30%
inhibition of growth at 10 µM [41]: < 30%

COc1ccc(/C=C2\CCCc3c2nc(N)nc3-c2ccc(OC)cc2)cc1
inhibition of growth at 10 µM [1]: < 30%
inhibition of growth at 10 µM [2]: < 30%
inhibition of growth at 10 µM [3]: < 30%
inhibition of growth at 10 µM [4]: < 30%
inhibition of growth at 10 µM [5]: < 30%
inhibition of growth at 10 µM [6]: < 30%
inhibition of growth at 10 µM [7]: < 30%
inhibition of growth at 10 µM [8]: < 30%
inhibition of growth at 10 µM [9]: < 30%
inhibition of growth at 10 µM [10]: < 30%
inhibition of growth at 10 µM [11]: < 30%
inhibition of growth at 10 µM [12]: < 30%
inhibition of growth at 10 µM [13]: < 30%
inhibition of growth at 10 µM [14]: < 30%
inhibition of growth at 10 µM [15]: < 30%
inhibition of growth at 10 µM [16]: < 30%
IC50 [17]: 18 µM
inhibition of growth at 10 µM [23]: < 30%
inhibition of growth at 10 µM [24]: < 30%
inhibition of growth at 10 µM [25]: < 30%
inhibition of growth at 10 µM [26]: < 30%
inhibition of growth at 10 µM [27]: < 30%
inhibition of growth at 10 µM [28]: < 30%
inhibition of growth at 10 µM [29]: < 30%
inhibition of growth at 10 µM [30]: < 30%
inhibition of growth at 10 µM [31]: < 30%
inhibition of growth at 10 µM [32]: < 30%
inhibition of growth at 10 µM [33]: < 30%
inhibition of growth at 10 µM [34]: < 30%
inhibition of growth at 10 µM [35]: < 30%
inhibition of growth at 10 µM [36]: < 30%
inhibition of growth at 10 µM [37]: < 30%
inhibition of growth at 10 µM [38]: < 30%
inhibition of growth at 10 µM [39]: < 30%
inhibition of growth at 10 µM [40]: < 30%
inhibition of growth at 10 µM [41]: < 30%
